Experimental data published in publication PMC9202693 (The Journal of General Physiology, 2022).
“Also recorded” adds a separate entry of the source. Read-outs that look alike come from different tables or passages of the source. Positions of bridges follow the written chain, without caps; N, C: chain ends. Residues, ends and D or L forms follow the SMILES beside them. No end group written: not given here.

Tests used:
[1] = biological target: T1, KV1.2 (Homo sapiens, UniProt P16389); assay: Whole-cell patch-clamp block of KV1.2 current, transiently transfected CHO cells; assay type: cell-based
T1 sequence (P16389 whole entry, the tested form may be a part): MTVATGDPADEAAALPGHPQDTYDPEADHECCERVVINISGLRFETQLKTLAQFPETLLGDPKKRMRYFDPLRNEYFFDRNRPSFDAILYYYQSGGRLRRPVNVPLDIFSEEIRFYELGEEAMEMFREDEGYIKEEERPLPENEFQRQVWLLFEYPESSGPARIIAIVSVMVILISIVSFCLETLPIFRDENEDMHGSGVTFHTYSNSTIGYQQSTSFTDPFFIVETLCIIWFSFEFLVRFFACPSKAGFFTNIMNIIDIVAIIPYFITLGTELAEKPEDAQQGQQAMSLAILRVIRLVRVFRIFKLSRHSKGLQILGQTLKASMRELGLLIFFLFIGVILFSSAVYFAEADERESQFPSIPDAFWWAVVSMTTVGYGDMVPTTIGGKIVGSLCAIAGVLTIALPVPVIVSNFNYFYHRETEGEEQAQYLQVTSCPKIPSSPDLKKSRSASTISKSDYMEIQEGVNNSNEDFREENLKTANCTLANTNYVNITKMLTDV
Summary of the method: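 hKV1.2 was expressed transiently in CHO cells, and GFP-positive cells were recorded 24–36 h after transfection. Whole-cell currents were evoked by 15-ms pulses to +50 mV from −120 mV every 15 s at 20–25°C, with leak below 10%, using gravity perfusion. RCF was peak I/I0 at equilibrium block.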

[2] = biological target: T2, KV1.3 (Homo sapiens, UniProt P22001); assay type: cell-based
T2 sequence (P22001 whole entry, the tested form may be a part): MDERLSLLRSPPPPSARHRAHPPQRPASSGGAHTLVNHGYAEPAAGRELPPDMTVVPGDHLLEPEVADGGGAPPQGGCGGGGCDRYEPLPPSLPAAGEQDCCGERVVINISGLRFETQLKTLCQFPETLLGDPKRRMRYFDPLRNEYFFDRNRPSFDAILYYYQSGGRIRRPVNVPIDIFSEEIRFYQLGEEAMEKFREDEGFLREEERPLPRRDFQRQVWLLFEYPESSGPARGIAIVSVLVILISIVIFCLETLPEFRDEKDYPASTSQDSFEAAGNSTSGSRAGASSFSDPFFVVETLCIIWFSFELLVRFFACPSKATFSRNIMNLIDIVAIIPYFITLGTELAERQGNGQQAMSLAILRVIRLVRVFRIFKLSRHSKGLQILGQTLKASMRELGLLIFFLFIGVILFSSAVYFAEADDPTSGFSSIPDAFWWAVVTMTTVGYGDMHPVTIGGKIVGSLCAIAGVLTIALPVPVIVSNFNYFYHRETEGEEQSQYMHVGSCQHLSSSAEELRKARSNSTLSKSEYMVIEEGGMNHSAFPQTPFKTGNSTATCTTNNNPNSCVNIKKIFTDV
Summary of the method: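 PBMCs from healthy donors were cultured 3–6 days in RPMI 1640 with 10% FBS and PHA (2, 5 or 10 µg/ml) to raise KV1.3. Whole-cell currents were evoked by 15-ms pulses to +50 mV from −120 mV every 15 s at 20–25°C, with gravity perfusion. Remaining current fraction was peak I/I0 at equilibrium block. Points (3–5 records each) were Hill-fitted for Kd and H. Perfusion control was 10 mM TEA+; wash-out used toxin-free solution.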

[3] = biological target: T1, KV1.2; assay: Binding kinetics of Cm28 block of KV1.2; assay type: cell-based
Summary of the method: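 KV1.2 transiently transfected into CHO cells; GFP-positive cells recorded 24–36 h post-transfection by whole-cell voltage clamp. Normal bath (mM): 145 NaCl, 5 KCl, 2.5 CaCl2, 1 MgCl2, 5.5 glucose, 10 HEPES, pH 7.35. 15-ms pulses to +50 mV from Vh −120 mV every 15 s with 2 nM toxin. Normalized peak current versus time fitted single-exponentially for wash-in/wash-out (τon, τoff); kon, koff from bimolecular model.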

[4] = biological target: T2, KV1.3; assay: Binding kinetics of Cm28 block of KV1.3; assay type: cell-based
Summary of the method: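 Activated human peripheral T lymphocytes (PHA-stimulated PBMCs) recorded by whole-cell voltage clamp in normal Na+-based bath, pH 7.35. 15-ms pulses to +50 mV from Vh −120 mV every 15 s. Wash-in and wash-out time courses of normalized peak current fitted with single exponentials. 1/τon and 1/τoff versus toxin concentration fitted by linear regression to give kon and koff, assuming simple bimolecular binding.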

[5] = biological target: T1, KV1.2; assay: Voltage dependence of activation; assay type: cell-based; conditions: KV1.2, 2 nM Cm28
Summary of the method: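 CHO cells were transiently transfected with GFP-tagged hKV1.2 and recorded by whole-cell clamp 24–36 h later at 20–25°C. For G-V, 300-ms steps from −70 to +80 mV in 10 mV increments were applied, with tail currents at −120 mV normalized to the maximum. For instantaneous I-V, 200-ms ramps to +50 mV were used. Pulses were given every 15 s. Traces are three-trace averages in control and at equilibrium block.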

[6] = system: hKV1.1; assay: Selectivity, patch-clamp, hKV1.1 in CHO cells; assay type: cell-based, human
Summary of the method: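 hKV1.1 (KCNA1, GFP-tagged vector) transiently transfected into CHO cells with Lipofectamine; GFP-positive cells recorded 24–36 h later by whole-cell voltage clamp. Normal bath (mM): 145 NaCl, 5 KCl, 2.5 CaCl2, 1 MgCl2, 5.5 glucose, 10 HEPES, pH 7.35. Remaining current fraction = peak current with/without 150 nM toxin at equilibrium block; mean ± SEM.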

[7] = system: hKV1.5; assay: Selectivity, patch-clamp, hKV1.5 in CHO cells; assay type: cell-based, human; conditions: 150 nM Cm28, 8–20 pulses (2–5 min), n ≥ 3
Summary of the method: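 Whole-cell KV1.5 currents recorded in normal bath (mM): 145 NaCl, 5 KCl, 2.5 CaCl2, 1 MgCl2, 5.5 glucose, 10 HEPES, pH 7.35. Remaining current fraction calculated as the ratio of peak currents with and without 150 nM test compound after 8–20 repeated depolarizing pulses (2–5 min). Reported as mean ± SEM, n ≥ 3.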

[8] = system: hKV11.1 (hERG1); assay: Selectivity, patch-clamp, hKV11.1 in human embryonic kidney 293 cells; assay type: cell-based; conditions: 150 nM Cm28, 8–20 pulses (2–5 min), n ≥ 3
Summary of the method: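 HEK293 cells stably expressing hKV11.1. Pipette (mM): 140 KCl, 2 MgCl2, 10 HEPES, 10 EGTA, pH 7.3. Step to +20 mV (1.25 s) from Vh −80 mV, then −40 mV (2 s), every 30 s. Peak tail current I/I0 at 150 nM after 8–20 pulses; n ≥ 3.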

[9] = system: hKCa3.1; assay: Selectivity, patch-clamp, hKCa3.1 in CHO cells; assay type: cell-based, human; conditions: 150 nM Cm28, 8–20 pulses (2–5 min), n ≥ 3
Summary of the method: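 Whole-cell KCa3.1 currents recorded with 150-ms ramps to +50 mV from −120 mV every 10 s. Bath (mM): 145 Na L-aspartate, 5 KCl, 10 HEPES, 5.5 glucose, 2.5 CaCl2, 1 MgCl2, pH 7.4. Pipette (mM): 150 K-Asp, 5 HEPES, 8.5 CaCl2, 1.0 MgCl2, pH 7.22. Peak I/I0 at 150 nM after 8–20 pulses (2–5 min); mean ± SEM, n ≥ 3.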

[10] = system: mKCa1.1; assay: Selectivity, patch-clamp, mKCa1.1 in human embryonic kidney 293 cells; assay type: cell-based; conditions: 150 nM Cm28, 8–20 pulses (2–5 min), n ≥ 3
Summary of the method: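 HEK293 cells stably expressing mKCa1.1 recorded in whole-cell mode in normal bath (145 NaCl, 5 KCl, 2.5 CaCl2, 1 MgCl2, 5.5 glucose, 10 HEPES mM, pH 7.35). Cells depolarized to +100 mV for 600 ms from Vh −100 mV. Peak I/I0 at 150 nM after 8–20 pulses (2–5 min); mean ± SEM, n ≥ 3.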

[11] = system: hNaV1.4; assay: Selectivity, patch-clamp, hNaV1.4 in human embryonic kidney 293 cells; assay type: cell-based; conditions: 150 nM Cm28, 8–20 pulses (2–5 min), n ≥ 3
Summary of the method: (§1)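 Whole-cell Na+ currents evoked by 15-ms steps to 0 mV every 10 s. Normal Na+-based bath, pH 7.35. Pipette (mM): 10 NaCl, 105 CsF, 10 HEPES, 10 EGTA, pH 7.2. Remaining peak current fraction at 150 nM after 8–20 pulses (2–5 min); mean ± SEM, n ≥ 3. NaV1.4 was recorded in HEK293 cells stably expressing the channel.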

[12] = system: hNaV1.5; assay: Selectivity, patch-clamp, hNaV1.5 in CHO cells; assay type: cell-based, human; conditions: 150 nM Cm28, 8–20 pulses (2–5 min), n ≥ 3
Summary of the method: as §1

[13] = system: hHV1; assay: Selectivity, patch-clamp, hHV1 in CHO cells; assay type: cell-based, human; conditions: 150 nM Cm28, 8–20 pulses (2–5 min), n ≥ 3
Summary of the method: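 Whole-cell proton current measured with a 1.0-s ramp to +100 mV from Vh −60 mV every 15 s. Bath (mM): 60 Na L-aspartate, 80 MES, 5.5 glucose, 6 MgCl2, pH 7.4. Pipette (mM): 90 Na L-aspartate, 80 MES, 6 MgCl2, 3.3 glucose, pH 6.17. Remaining current fraction (peak I/I0) taken at 150 nM after 8–20 pulses; mean ± SEM, n ≥ 3.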

[14] = system: CD4^+ TEM lymphocytes; assay: LDH cytotoxicity assay; assay type: cell-based, human; conditions: for cytotoxicity (LDH): 24 h culture, 1.5 μM Cm28 or 50 nM rMgTx, quiescent or TCR-activated cells, three independent experiments
Summary of the method: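 CD4+ TEM cells, unstimulated or anti-CD3-stimulated, were cultured 24 h with or without test peptide. Medium samples were mixed with LDH reaction substrate for 30 min in the dark, then stop solution was added. Activity was taken as A490 minus A680, and percent cytotoxicity was calculated against controls. Spontaneous and maximum controls were sterile water and lysis buffer (45 min, 37°C). Positive control: 50 mM NaN3. Three donors, two technical repeats, mean ± SEM.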

[15] = system: CD40L expression in CD4^+ TEM lymphocytes; assay: Expression of CD40L; assay type: cell-based, human
Summary of the method: (§2)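 CD4+ TEM cells were isolated from healthy-donor PBMCs by negative magnetic selection and held at 1 × 10^6 cells/ml in RPMI 1640 with 10% FBS. They were pre-incubated 30 min with test peptide, then stimulated 24 h at 37°C on plate-bound anti-CD3 (OKT3, 1 µg/well) with toxin kept present. Cells were stained 20 min at 4°C with anti-CD25 and anti-CD154. Gating was FSC/SSC, 10,000 events. MFI was normalized to the stimulated untreated control. Duplicates, three donors.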

[16] = system: IL2R expression in CD4^+ TEM lymphocytes; assay: Expression of IL2R; assay type: cell-based, human
Summary of the method: as §2

[17] = system: KV channels; conditions: ref Bartok et al., 2014, cited from earlier work
[18] = system: CD4^+ TEM lymphocytes; assay: Cell viability, Zombie NIR flow cytometry; assay type: cell-based, human; conditions: 24 h culture, 1.5 μM Cm28 or 50 nM rMgTx, quiescent or TCR-activated cells, three independent experiments
[19] = 1.5 µM Cm28, anti-CD3–activated, 24 h
[20] = US + Cm28 (1.5 µM), not exposed to anti-CD3
[21] = 5 nM rMgTx, 30 min pre-incubation, 24 h anti-CD3 stimulation, decreased to

CC(C)[C@@H]1NC(=O)[C@@H]2CSSC[C@H](NC(=O)[C@@H](N)CCCCN)C(=O)N[C@@H](CCCNC(=N)N)C(=O)N[C@@H](CCC(=O)O)C(=O)N[C@H]3CSSC[C@H](NC(=O)[C@H](CCCCN)NC(=O)CNC(=O)[C@H](CC(N)=O)NC1=O)C(=O)N[C@@H](C(C)C)C(=O)N[C@H](C(=O)N1CCC[C@H]1C(=O)N[C@@H](C)C(=O)O)CSSC[C@H](NC(=O)[C@H](CO)NC(=O)[C@@H]1CCCN1C(=O)[C@H](CO)NC(=O)[C@H]([C@@H](C)O)NC(=O)[C@H](CC(N)=O)NC(=O)CNC3=O)C(=O)N[C@@H](Cc1ccc(O)cc1)C(=O)N[C@@H](Cc1ccccc1)C(=O)N[C@@H](CO)C(=O)NCC(=O)N[C@@H](CC(N)=O)C(=O)N2 [Cm28] (H-KCRECGNTSPSCYFSGNCVNGKCVCPA-OH; disulfide 2-18, 5-23, 12-25; N-terminus assumed)
Hill coefficient (H) ([1]; KV1.2, Hill fit of dose-response, n = 3–5): 1.04
recovery from block, % of control current ([1]; wash-out with toxin-free solution after 2 nM Cm28, took several minutes): ~85%
Hill coefficient (H) ([2]; KV1.3, Hill fit of dose-response, n = 3–5): 0.93
inhibition at 0.002 µM ([2]; read-out: inhibition of current at block equilibrium): ~58%
time for 90% recovery from block ([2]; wash-out with toxin-free solution after 2 nM Cm28): 10 min
koff [3]: 0.0013 s⁻¹
kon [3]: 1.1e+06 M⁻¹ s⁻¹
koff [4]: 0.0028 ± 0.000215 s⁻¹
kon [4]: 1.3e+06 M⁻¹ s⁻¹
shift in G-V curve / activation threshold [5]: did not introduce any substantial shift in the G-V curve of KV1.2
reduction of KV1.1 current ([6]; 150 nM Cm28, equilibrium block): ~27%
fold less affinity for KV1.1 (vs KV1.2 and KV1.3) ([6]; compared with KV1.2 and KV1.3): ~400 fold
inhibition of KV1.1 ([6]; text of Discussion, high concentration ∼100× of Kd for KV1.3): did not inhibit
inhibition of KV1.5 [7]: did not inhibit
inhibition of KV11.1 [8]: did not inhibit
inhibition of KCa3.1 [9]: did not inhibit
inhibition of KCa1.1 [10]: did not inhibit
inhibition of NaV1.4 [11]: did not inhibit
inhibition of NaV1.5 [12]: did not inhibit
inhibition of hHV1 [13]: did not inhibit
cytotoxicity (LDH) [14]: < 1%
CD40L expression in activated cells [15, 19]: strongly inhibited; also recorded: significantly reduced
CD40L expression in unstimulated cells [15, 20]: no change
IL2R expression in activated cells [16, 19]: strongly inhibited; also recorded: significantly reduced
IL2R expression in unstimulated cells [16, 20]: no change

[N-]=[N+]=[N-].[Na+] [NaN3, sodium azide]
cytotoxicity (LDH), positive control ([14]; 50 mM NaN3): 15%

CC[N+](CC)(CC)CC.[Cl-] [TEA^+, reference compound]
inhibition in peak current, perfusion control ([2]; 10 mM TEA^+, KV1.3): ~50%

ChTx [reference compound]
inhibition in peak current, perfusion control ([1]; 14 nM ChTx, KV1.2): ~50%
block of KV1.x channel subtypes [17]: blocks more than one KV1.x channel subtypes with high affinity

MgTx (TIINVKCTSPKQCLPPCKAQFGQSAGAKCMNGKCKCYPH; UniProt P40755 1-39, looked up)
block of KV1.x channel subtypes [17]: blocks more than one KV1.x channel subtypes with high affinity
block of KV1.x channel subtypes ([17]; listed as margatoxin): blocks different KV channels

rMgTx (TIINVKCTSPKQCLPPCKAQFGQSAGAKCMNGKCKCYPH; ends and bridges not checked; cysteine pairing not given here; UniProt P40755 1-39, looked up) [reference compound]
viable cells [18]: ≥ 90%
cytotoxicity (LDH) [14]: < 2%
CD40L expression, normalized to stimulated non-treated control [15, 21]: ~51%
IL2R expression, normalized to stimulated non-treated control [16, 21]: ~48%
